Data: ChEMBL document CHEMBL1811844, “Design, synthesis, and biological evaluation of triazolo-pyrimidine derivatives as novel inhibitors of hepatitis B virus surface antigen (HBsAg) secretion” (J Med Chem, 2011)

Legend:
Type in all cases: ADME, organism-based
Conditions in all cases: in vivo
Rattus norvegicus [1] = assay: Cmax in fasted Sprague-Dawley rat plasma at 25 mg/kg, po after 6 hrs by LC/MS/MS analysis; set-up: dose 25 mg/kg, route oral
In short: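 Male rats, 3 per treatment, fitted with jugular vein cannulae two days before dosing and fasted 12 h (water allowed). Compound given by gavage at 25 mg/kg, formulated at 2 mg/mL in 1:1 NMP:Solutol HS15 diluted with saline. Blood taken predose and at 5, 15, 30 min, 1, 3 and 6 h. Plasma quantified by LC/MS against an 8-point standard curve; Cmax calculated by standard methods.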

Rattus norvegicus [2] = assay: Oral bioavailability in fasted Sprague-Dawley rat at 25 mg/kg after 6 hrs by LC/MS/MS analysis
In short: (§1)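 Male Sprague-Dawley rats, 3 per treatment, carried jugular cannulae and were fasted 12 h with water. Compound was formulated at 2 mg/mL in 1:1 NMP:Solutol HS15 diluted with saline. Dosing was 5 mg/kg iv or 25 mg/kg oral gavage. Blood was drawn predose and at 5, 15, 30 min, 1, 3 and 6 h. Plasma was quantified by LC-MS/MS against an 8-point standard curve.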

Rattus norvegicus [3] = assay: Total body clearance in fasted Sprague-Dawley rat at 5 mg/kg, iv by LC/MS/MS analysis; set-up: dose 5 mg/kg, route intravenous; in short: as §1
Rattus norvegicus [4] = assay: Volume of distribution at steady state in fasted Sprague-Dawley rat at 5 mg/kg, iv by LC/MS/MS analysis; set-up: dose 5 mg/kg, route intravenous; in short: as §1
Rattus norvegicus [5] = assay: Half life in fasted Sprague-Dawley rat plasma at 5 mg/kg, iv by LC/MS/MS analysis; set-up: dose 5 mg/kg, route intravenous; in short: as §1

Cmax (Rattus norvegicus [1]): 1937 ng/mL | F (Rattus norvegicus [2]): 42% | CL (Rattus norvegicus [3]): 17 mL/min/kg | Vdss (Rattus norvegicus [4]): 2.6 L/kg | t1/2 (Rattus norvegicus [5]): 2.4 h
SMILES: Fc1cccc(F)c1C1C=C(c2ccc(Cl)cc2)Nc2ncnn21 (stereo not given)
